Data as given in ChEMBL document CHEMBL4145507, “Design, synthesis and biological evaluation of novel indole-benzimidazole hybrids targeting estrogen receptor alpha (ER-α)” (Eur J Med Chem, 2018).
Activity calls are given as the source filed them. The calls are words filed in the database; no cut-off is given here.

System: T47D
Assay: Downregulation of ERalpha protein levels in human T47D cells at 5 uM after 48 hrs by Western blot analysis
Assay type: functional
How it was run: (§1)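 T47D cells exposed 48 h, lysed in modified RIPA (50 mM Tris-HCl pH 7.4, 150 mM NaCl, 1 mM EDTA, 1% NP-40, protease inhibitors), protein by Bradford. 50 µg protein run on 10% SDS-PAGE, transferred to nitrocellulose, blocked with 5% milk, probed overnight at 4 °C with rabbit anti-ERα (HC-20), HRP secondary, ECL detection. Normalized to β-actin; three experiments.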
Work on `Brc1ccc2[nH]c(-c3cc4ccccc4[nH]3)nc2c1` yielded an Activity of 27.5%.

System: not listed separately
Assay: Drug uptake in human T47D cell cytosol at 5 uM after 24 hrs by confocal laser scanning microscopic method
Assay type: ADME, subcellular
With `Brc1ccc2[nH]c(-c3cc4ccccc4[nH]3)nc2c1` the Drug uptake was “Active”.

System: T47D
Assay: Downregulation of ERalpha mRNA levels in human T47D cells at 5 uM after 48 hrs by semi-quantitative RT-PCR analysis
Assay type: functional, cell-based
How it was run: (§2)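 T47D cells exposed 48 h; total RNA extracted with TRIzol, checked by NanoDrop and denaturing agarose gel, then reverse transcribed. ERα transcript amplified, run on agarose gel and quantified by densitometry, normalized to GAPDH; representative of three experiments.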
With `Brc1ccc2[nH]c(-c3cc4ccccc4[nH]3)nc2c1` the Activity was “Active”.

System: T47D
Assay: Downregulation of ERalpha mRNA levels in human T47D cells at 15 uM after 48 hrs by semi-quantitative RT-PCR analysis
Assay type: functional, cell-based
How it was run: as §2
For `Brc1ccc2[nH]c(-c3cc4ccccc4n3Cc3ccccc3)nc2c1`, the Activity was “Active”. With `Cc1c(-c2ccc(O)cc2)n(Cc2ccc(OCCN3CCCCCC3)cc2)c2ccc(O)cc12` the Activity was “Active”.

System: not listed separately
Assay: Drug uptake in human T47D cell plasma membrane at 5 uM after 24 hrs by confocal laser scanning microscopic method
Assay type: ADME, cell membranes
For `Brc1ccc2[nH]c(-c3cc4ccccc4[nH]3)nc2c1`, the Drug uptake was “Active”.

System: not listed separately
Assay: Drug uptake in human T47D cell nucleus at 5 uM after 24 hrs by confocal laser scanning microscopic method
Assay type: ADME, subcellular
For `Brc1ccc2[nH]c(-c3cc4ccccc4[nH]3)nc2c1`, the Drug uptake was “Not Active”.

Molecular target: T1, Estrogen receptor (Homo sapiens, UniProt P03372)
T1 sequence (P03372 whole entry): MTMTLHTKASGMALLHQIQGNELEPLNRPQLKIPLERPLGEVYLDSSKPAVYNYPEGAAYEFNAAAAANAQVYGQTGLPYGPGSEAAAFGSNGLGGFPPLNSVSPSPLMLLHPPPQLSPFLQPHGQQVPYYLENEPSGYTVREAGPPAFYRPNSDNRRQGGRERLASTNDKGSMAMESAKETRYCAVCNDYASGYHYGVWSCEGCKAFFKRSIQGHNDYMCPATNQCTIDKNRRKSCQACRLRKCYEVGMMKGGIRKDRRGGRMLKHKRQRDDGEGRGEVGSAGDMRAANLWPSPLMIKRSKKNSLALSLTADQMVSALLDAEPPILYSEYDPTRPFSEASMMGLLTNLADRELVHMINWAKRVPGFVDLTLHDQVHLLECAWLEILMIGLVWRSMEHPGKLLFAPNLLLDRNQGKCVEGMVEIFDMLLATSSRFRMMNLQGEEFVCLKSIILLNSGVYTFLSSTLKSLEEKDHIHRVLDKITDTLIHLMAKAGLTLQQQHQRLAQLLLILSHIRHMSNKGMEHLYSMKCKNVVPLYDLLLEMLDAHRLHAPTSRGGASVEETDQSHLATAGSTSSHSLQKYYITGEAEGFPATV
Assay: Displacement of fluoromone TM from recombinant human ERalpha after 2 hrs by fluorescence polarization analysis
How it was run: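 Fluorescence polarization kit: serially DMSO-diluted compound mixed with recombinant human ERα/Fluormone ES2 complex, at least 2 h at room temperature in the dark. Controls were oestradiol for minimum polarization and free tracer. Percent inhibition normalized; IC50 from non-linear regression as the concentration displacing half of the bound ligand.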
`Brc1ccc2[nH]c(-c3cc4ccccc4n3Cc3ccccc3)nc2c1` gave an IC50 of 0.0736 µM. With `O=C(c1ccccc1)c1ccc2[nH]c(-c3cc4ccccc4[nH]3)nc2c1` the IC50 was 0.0469 µM. Compound `Cc1cc(C)c2nc(-c3cc4ccccc4n3Cc3ccccc3)[nH]c2c1` has an IC50 of 0.0331 µM. Compound `Cc1cccc2[nH]c(-c3cc4ccccc4n3Cc3ccccc3)nc12` has an IC50 of 0.387 µM. In the case of `Brc1ccc2[nH]c(-c3cc4ccccc4[nH]3)nc2c1`, the IC50 is reported as 0.0804 µM. Compound `Brc1cnc2[nH]c(-c3cc4ccccc4n3Cc3ccccc3)nc2c1` has an IC50 of 0.3 µM. With `BrC1=CN2NC(c3cc4ccccc4n3Cc3ccccc3)=NC2N=C1` (configuration not stated) the IC50 was 0.539 µM. `Clc1cc2nc(-c3cc4ccccc4n3Cc3ccccc3)[nH]c2cc1Cl` showed an IC50 of 0.0767 µM. Compound `c1ccc(Cn2c(-c3nc4ccccc4[nH]3)cc3ccccc32)cc1` has an IC50 of 0.259 µM. In the case of `Cc1cccc2[nH]c(-c3cc4ccccc4[nH]3)nc12`, the IC50 is reported as 0.192 µM. In the case of `c1ccc2[nH]c(C3=Nc4cccc5cccc(c45)N3)cc2c1`, the IC50 is reported as 0.202 µM.

System: PBMC
Assay: Cytotoxicity against human PBMC at 100 uM after 48 hrs by MTT assay
Assay type: cell-based
How it was run: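 PBMCs isolated from fresh blood of a healthy donor, held in RPMI-1640 with 10% FBS and antibiotic at 37 °C, 5% CO2. About 10^4 cells seeded per well, then MTT read-out as for the T47D assay (0.5 mg/ml MTT, 4 h, acidified DMSO, 570/620 nm).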
In the case of `c1ccc(Cn2c(-c3nc4cccnc4[nH]3)cc3ccccc32)cc1`, the Activity is reported as “Non-Toxic”. For `c1ccc(Cn2c(-c3nc4cc5ccccc5cc4[nH]3)cc3ccccc32)cc1`, the Activity was “Non-Toxic”. For `Brc1ccc2[nH]c(-c3cc4ccccc4n3Cc3ccccc3)nc2c1`, the Activity was “Non-Toxic”. In the case of `O=C(c1ccccc1)c1ccc2[nH]c(-c3cc4ccccc4[nH]3)nc2c1`, the Activity is reported as “Non-Toxic”. In the case of `BrC1=CN2NC(c3cc4ccccc4[nH]3)=NC2N=C1` (configuration not stated), the Activity is reported as “Non-Toxic”. With `Cc1cc(C)c2nc(-c3cc4ccccc4n3Cc3ccccc3)[nH]c2c1` the Activity was “Non-Toxic”. In the case of `Cc1cc(C)c2nc(-c3cc4ccccc4[nH]3)[nH]c2c1`, the Activity is reported as “Non-Toxic”. For `Cc1cccc2[nH]c(-c3cc4ccccc4n3Cc3ccccc3)nc12`, the Activity was “Non-Toxic”. For `c1ccc2[nH]c(-c3nc4ccccc4[nH]3)cc2c1`, the Activity was “Non-Toxic”. In the case of `Brc1ccc2[nH]c(-c3cc4ccccc4[nH]3)nc2c1`, the Activity is reported as “Non-Toxic”. In the case of `c1ccc2[nH]c(-c3nc4cccnc4[nH]3)cc2c1`, the Activity is reported as “Non-Toxic”. In the case of `Brc1cnc2[nH]c(-c3cc4ccccc4n3Cc3ccccc3)nc2c1`, the Activity is reported as “Non-Toxic”. In the case of `BrC1=CN2NC(c3cc4ccccc4n3Cc3ccccc3)=NC2N=C1` (configuration not stated), the Activity is reported as “Non-Toxic”. For `c1ccc2cc3[nH]c(-c4cc5ccccc5[nH]4)nc3cc2c1`, the Activity was “Non-Toxic”. For `Brc1cnc2[nH]c(-c3cc4ccccc4[nH]3)nc2c1`, the Activity was “Non-Toxic”. For `Clc1cc2nc(-c3cc4ccccc4n3Cc3ccccc3)[nH]c2cc1Cl`, the Activity was “Non-Toxic”. With `Clc1cc2nc(-c3cc4ccccc4[nH]3)[nH]c2cc1Cl` the Activity was “Non-Toxic”. For `O=C(c1ccccc1)c1ccc2[nH]c(-c3cc4ccccc4n3Cc3ccccc3)nc2c1`, the Activity was “Non-Toxic”. In the case of `c1ccc(Cn2c(-c3nc4ccccc4[nH]3)cc3ccccc32)cc1`, the Activity is reported as “Non-Toxic”. In the case of `Cc1cccc2[nH]c(-c3cc4ccccc4[nH]3)nc12`, the Activity is reported as “Non-Toxic”. In the case of `c1ccc2[nH]c(C3=Nc4cccc5cccc(c45)N3)cc2c1`, the Activity is reported as “Non-Toxic”.

System: T47D
Assay: Antiproliferative activity against human T47D cells after 48 hrs by MTT assay
`c1ccc(Cn2c(-c3nc4cc5ccccc5cc4[nH]3)cc3ccccc32)cc1` showed an IC50 of 13.4 µM. In the case of `Brc1ccc2[nH]c(-c3cc4ccccc4n3Cc3ccccc3)nc2c1`, the IC50 is reported as 15.5 µM. With `BrC1=CN2NC(c3cc4ccccc4[nH]3)=NC2N=C1` (configuration not stated) the IC50 was 24.4 µM. `Cc1cc(C)c2nc(-c3cc4ccccc4n3Cc3ccccc3)[nH]c2c1` gave an IC50 of 21.8 µM. `Cc1cc(C)c2nc(-c3cc4ccccc4[nH]3)[nH]c2c1` gave an IC50 of 24.8 µM. For `c1ccc2[nH]c(-c3nc4ccccc4[nH]3)cc2c1`, the IC50 was 6.2 µM. Work on `Brc1ccc2[nH]c(-c3cc4ccccc4[nH]3)nc2c1` yielded an IC50 of 4.99 µM. Work on `c1ccc2cc3[nH]c(-c4cc5ccccc5[nH]4)nc3cc2c1` yielded an IC50 of 23.4 µM. Compound `Brc1cnc2[nH]c(-c3cc4ccccc4[nH]3)nc2c1` has an IC50 of 21 µM. Compound `Clc1cc2nc(-c3cc4ccccc4n3Cc3ccccc3)[nH]c2cc1Cl` has an IC50 of 22.5 µM. In the case of `Clc1cc2nc(-c3cc4ccccc4[nH]3)[nH]c2cc1Cl`, the IC50 is reported as 21.2 µM. `c1ccc(Cn2c(-c3nc4ccccc4[nH]3)cc3ccccc32)cc1` gave an IC50 of 21.4 µM. In the case of `Cc1cccc2[nH]c(-c3cc4ccccc4[nH]3)nc12`, the IC50 is reported as 8.9 µM. In the case of `c1ccc2[nH]c(C3=Nc4cccc5cccc(c45)N3)cc2c1`, the IC50 is reported as 20.5 µM.

System: not listed separately
Assay: Drug uptake in human T47D cell plasma membrane at 15 uM after 24 hrs by confocal laser scanning microscopic method
Assay type: ADME, cell membranes
In the case of `Brc1ccc2[nH]c(-c3cc4ccccc4n3Cc3ccccc3)nc2c1`, the Drug uptake is reported as “Active”.

System: not listed separately
Assay: Drug uptake in human T47D cell cytosol at 15 uM after 24 hrs by confocal laser scanning microscopic method
Assay type: ADME, subcellular
With `Brc1ccc2[nH]c(-c3cc4ccccc4n3Cc3ccccc3)nc2c1` the Drug uptake was “Active”.

System: not listed separately
Assay: Drug uptake in human T47D cell nucleus at 15 uM after 24 hrs by confocal laser scanning microscopic method
Assay type: ADME, subcellular
In the case of `Brc1ccc2[nH]c(-c3cc4ccccc4n3Cc3ccccc3)nc2c1`, the Drug uptake is reported as “Not Active”.

System: T47D
Assay: Downregulation of ERalpha protein levels in human T47D cells at 15 uM after 48 hrs by Western blot analysis
Assay type: functional
How it was run: as §1
For `Brc1ccc2[nH]c(-c3cc4ccccc4n3Cc3ccccc3)nc2c1`, the Activity was 57.42%.
